Calb FLC: affects C. albicans growth with fluconazole. actives 0.57% (n = 300,000). growth inhibition, % (concentration not given with the values). C. albicans CaCi-2 (fluconazole-resistant clinical isolate) + fluconazole, Alamar Blue growth, 48 h;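 active = growth inhibition above about 58% in most replicates, limit read from the data, passing the limit was not always enough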;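 also: all wells also contain fluconazole at 8 µg/ml as a sub-toxic cotreatment; 0% = median of DMSO wells and 100% = median of geldanamycin control wells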
Beta cell apopt: blocks beta cell apoptosis | INS-1E cytokine-induced death, ATP luminescence, 48 h; percent of positive-control rescue, neutral wells zero | protection from apoptosis, % (concentration not given with the values) | actives 0.8% (n = 300,000);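 active = Every replicate reaches about 75%, or at least half do and their mean reaches it too, limit read from the data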;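 also: 0% = cytokine-treated negative control wells and 100% = positive control rescue; higher means more ATP so stronger rescue from cytokine killing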
A1 inh: inhibitors of the anti-apoptotic protein A1, read as caspase activation; MEF A1-2A-BIM cells, Caspase-Glo 3/7 luminescence, 3 h; percent of clofoctol response, vehicle zero; caspase activation, % (no concentration beside the values); actives 0.066% (n = 330,000);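 active = over half of replicate activation scores above 10%, or exactly half above 10 with the replicate mean above 10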
CSC inhib: cancer stem cell inhibition | cancer stem cell-like cells viability, luminescence | actives 1.1% (n = 300,000) | inhibition, % at 7.5 µM; in the data active = inhibition above about 75%; tested in HMLE shEcad cells
TAG inh: inhibitors of triacylglycerol accumulation; H9c2 cells, Nile Red lipid (TAG) fluorescence; cells loaded with 200 µM oleic acid; inhibition, % at 12.5 µM; actives 0.66% (n = 230,000);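 active = pattern-corrected inhibition of lipid staining of at least 50% with the nuclear-stain viability signal not falling by more than 50%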;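 also: 0% = DMSO wells and 100% = triacsin C control wells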
T cruzi inh: T. cruzi replication inhibition; T. cruzi beta-gal in NIH3T3, luminescence, 90 h; inhibition, % (test concentration not listed); actives 1.4% (n = 300,000); AID 1885;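 active = mean inhibition across valid replicates above about 55%, limit read from the data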;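 also: signal also drops with host cell toxicity which is not excluded here; 0% = plate median of DMSO wells and 100% = zero luminescence signal; higher percent means less beta-gal luminescence so fewer parasites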
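System: NIH/3T3 fibroblasts plus reporter T. cruzi. Medium: DMEM plus 2% FBS. Probe or stimulus: 5000 reporter trypomastigotes per well. Compound: single 50 nL compound addition per well in DMSO. Incubation: co-culture of at least 90 h after 3 h attachment. Detection: GalScreen β-gal luminescence, detergent lysis, 60 min. Evaluation: parasite load inhibition, %.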
Numbers without * were called inactive; ? = inconclusive; . = no result given; + = active, no number. Shown are actives, neighbours in structure and some others; about 3.1% of the full set was active somewhere.

SMILES | Calb FLC | Beta cell apopt | A1 inh | CSC inhib | TAG inh | T cruzi inh
Oc1cccc(Nc2nc(NCC3CCCO3)c3ccccc3n2)c1 (stereo not given) | 21 | . | 0 | 7 | 1 | 52
Cc1cc(C(=O)N2CCCC(C(=O)c3ccc4ccccc4c3)C2)n(C)n1 (stereo not given) | 6 | -1 | -1 | 2 | 6 | 13
O=C(CSc1nnc(-c2ccco2)n1Cc1ccccc1)OC1CCCCC1 | 97* | . | 0 | -3 | -26 | 0
CCn1c(CSc2nc3ccccc3s2)nnc1SCC(=O)c1ccc(O)c(O)c1 | 105* | . | 0 | . | . | -22
COc1ccc(CNC(=O)COC(=O)c2c(NC(C)=O)sc(C)c2C)cc1 | . | -3 | 0 | . | -39 | .
CCn1c(Cc2ccccc2)nnc1SCC(=O)c1c(N)n(C2CC2)c(=O)[nH]c1=O | . | -4 | 0 | . | 9 | .
COc1ccccc1/C=C/C(=O)OCCCN(C)C | 5 | 3 | 0 | -6 | . | 66*
N=c1n(CCN2CCCCC2)c2ccccc2n1CC(O)c1ccc(Cl)c(Cl)c1 (stereo not given) | -14 | 59 | -1 | 37 | . | 59*
COc1ccc(CCNC(=O)CN2C(=O)COc3ccc(S(=O)(=O)N4CCCC4)cc32)c(OC)c1 | -2 | 2 | 0 | -4 | . | -7
CCn1c(Sc2nc(C)nc3scc(-c4cccs4)c23)n[nH]c1=O | 95* | -7 | 0 | 18 | 9 | -14
O=C(c1cc(Cl)ccc1Cl)N1CCN(c2ccccn2)CC1 | -17 | 9 | 0 | 8 | . | -2
COc1ccccc1-c1sc2ccccc2c1-c1ccccc1OC | . | 7 | 1 | 28 | -7 | .
C=CCn1c(=O)c(C(=O)NCCc2ccccc2)c(O)c2ccccc21 | -6 | 9 | 0 | 116* | . | 12
CN1CCC(N(C)C(=O)c2sc3cc(F)ccc3c2Cl)CC1 | -21 | 1 | -1 | 33 | . | 78*
CC(NCc1cccc(OCc2ccccc2)c1)C(O)c1ccccc1 (stereo not given) | -5 | 0 | 1 | 9 | 3 | 9
CN1CCC(=C(c2ccc(Cl)cc2)c2ccccn2)CC1 | -2 | 2 | 2 | -9 | . | 69*
C=C1C(=O)C23C(O)C1CCC2C12CCCC(C)(COC(C)=O)C1C(O)C3(O)OC2 (stereo not given) | . | . | . | . | 93* | .
CC1CCCN(CCCOc2ccc(Br)cc2Cl)C1 (stereo not given) | -20 | 8 | 0 | 194* | 17 | 42
Cc1ccc(S(=O)(=O)N(Cc2c(F)cccc2Cl)C(=O)N2CCN(C)CC2)cc1 | -6 | . | 2 | -9 | -6 | -3
N#Cc1c(-c2ccccc2)cc(-c2ccccc2)nc1SCCC(=O)O | 54 | -2 | 0 | 75* | -7 | 31
CC(C)(C)C(=O)Cn1ncc(N2CCCC2)c(Br)c1=O | 4 | 0 | 0 | -1 | 6 | -7
CC1=Nc2ccccc2/C1=C\c1sc(Nc2ccc(C)cc2)nc1O | 4 | 42 | 0 | 85* | . | 29
CCOC(=O)C1CCN(C(=O)c2ccc(NS(=O)(=O)c3ccc4[nH]c(=O)[nH]c4c3)cc2)CC1 | . | . | . | . | 4 | .
Cc1ccc(SC(=O)c2c(C)noc2-c2cc(C)on2)cc1 | -7 | -33 | -1 | 81* | 7 | -2
CCCCCCNC(=O)c1cn(CC)c2cc(N3CCN(C)CC3)c(F)cc2c1=O | 72 | 4 | 2 | 57 | . | 26
SMILES | Calb FLC | Beta cell apopt | A1 inh | CSC inhib | TAG inh | T cruzi inh
CCN(CC)CCC(=O)N1C/C(=C/c2ccccc2)C(=O)/C(=C\c2ccccc2)C1 | . | . | . | . | 50* | .
O=c1c2cc(Br)ccc2nc(-c2ccc(Cl)cc2)n1O | 24 | 5 | 0 | 24 | . | -22
O=C(c1ccc(Cl)c(S(=O)(=O)N2CCc3ccccc32)c1)N1CCN(c2ccccc2O)CC1 | . | -22 | -1 | 19 | 3 | .
CC1=CC(=O)C(C(C)C)=C/C1=C(\c1cc(C(C)C)c(OP(=O)(O)O)cc1C)c1ccccc1C(=O)O | -5 | 4 | 1 | 101* | . | -8
COc1ccc(N=c2cc(-c3ccc(OC)cc3)oc3ccccc23)cc1 | 14 | 22 | 1 | -4 | . | 40
OCCNc1nc(Nc2ccc(Br)cc2)nc2ccccc12 | 25 | 22 | -1 | 49 | . | 62*
O=C(CCCl)N(Cc1nc2ccccc2c(=O)[nH]1)Cc1cccs1 | 56* | 2 | 0 | -14 | -4 | -12
CCC(C)n1cnc2c(c1=O)c1nc3ccccc3nc1n2Cc1ccc2c(c1)OCO2 (stereo not given) | 100* | . | . | . | . | 48
C/C(=N\NC(=O)c1cc(Cl)ccc1O)c1ccc(Br)s1 | -1 | -3 | -5 | 103* | 0 | -18
COc1cccc(/C=N/NC(=O)CNC(=O)c2ccc3c(c2)OCCO3)c1O | -57 | 15 | 1 | 10 | . | -16
O=C(Nn1cnnc1)c1ccc(Cl)cc1[N+](=O)[O-] | 1 | -7 | 0 | -8 | . | -6
CC(=O)N(CC(C)C(=O)O)c1c(I)cc(I)c(N)c1I (stereo not given) | . | 0 | 0 | -4 | 19 | .
O=C(Nc1ccccc1-c1nnc(SCc2ccc(Cl)cc2)o1)c1ccccc1 | 10 | 4 | . | . | . | 71*
COc1cccc(OCC(O)CN2CCN(CCN3C(=O)c4cccc5cccc(c45)C3=O)CC2)c1 (stereo not given) | -13 | 17 | 0 | 23 | -49 | 70*
COc1cc(C(=O)NCCC(=O)NC2CCC(C)CC2)cc(OC)c1OC (stereo not given) | -10 | 1 | 1 | 9 | . | -6
O=C(N/N=C/c1ccc[nH]1)c1ccc(COc2cccc3cccnc23)cc1 | -22 | 100* | 1 | 100* | 83 | 16
Cc1ccc(-n2nc3c(c2NC(=O)CC(C)C)CS(=O)C3)cc1 (stereo not given) | 5 | -2 | 0 | -4 | -7 | -2
O=C(C[C@@H]1C/C=C\C[C@H](Cc2ccc(F)cc2)C(=O)OC[C@@H]2CCCN2C1=O)N[C@H](CO)Cc1ccccc1 | . | 1 | 0 | . | 3 | .
Cc1cc(C)cc(N(CCC#N)C(=O)COC(=O)Cn2[nH]c(=O)c3ccccc3c2=O)c1 | . | 2 | 0 | -2 | -2 | .
COc1ccc2nc(Nc3nc(CSc4nc5ccccc5[nH]4)cc(=O)[nH]3)nc(C)c2c1 | ? | 77* | 0 | 66 | . | 43
O=C(Nc1ccccc1-c1nnc(SCc2ccccc2)o1)c1ccccc1 | -15 | -3 | -1 | 32 | 13 | 6

Compound activity: PubChem BioAssay, several laboratories
